# According to ChEMBL document CHEMBL4619765 (J Nat Prod, 2020):
# Active and inactive are the calls of the source. No cut-off for these calls is given here.
# How the values were obtained:
# [1] = Inhibition of complex 1 in bovine heart mitochondrial membranes in presence of NADH; parameters: species or system Bos taurus
# LNCaP C4-2 [2] = assay: Cytotoxicity against human C4-2 cells assessed as reduction in cell count at 1 uM after 48 hrs by acridine orange/DAPI staining based assay; format: functional
# How it was run: (§1)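 Cells trypsinized, pelleted, resuspended in PBS and stained with acridine orange/DAPI; viability and cell count read on an NC-3000 image cytometer. n = 4 treated, n = 10 control; mean ± S.E.M.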
# PNT2 [3] = assay: Cytotoxicity against human PNT2 cells assessed as reduction in cell viability at 1 uM after 48 hrs by acridine orange/DAPI staining based assay; details: pnt2, 48 h; how it was run: as §1
# LNCaP C4-2B [4] = assay: Cytotoxicity against human C4-2B cells assessed as reduction in cell viability at 1 uM after 48 hrs by acridine orange/DAPI staining based assay; format: functional; how it was run: as §1
# PNT2 [5] = assay: Inhibition of cell proliferation in human PNT2 cells at 1 uM after 150 hrs; format: cell-based; details: pnt2, 150 h
# How it was run: (§2)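 Seeded at 1,000 cells/well in RPMI 1640 with 10% FBS, 25 mM HEPES and 1 mM pyruvate; after 24 h, 1 μM rotenoid (ethanolic stock diluted in medium) or ethanol-only control added. Growth followed by live-cell imaging as confluence (% well area covered) until untreated control reached confluence; value at 150 h of treatment. Eight replicates per condition, mean ± S.E.M.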
# LNCaP C4-2 [6] = assay: Cytotoxicity against human C4-2 cells assessed as reduction in cell viability at 1 uM after 48 hrs by acridine orange/DAPI staining based assay; format: functional; how it was run: as §1
# LNCaP C4-2B [7] = assay: Antiproliferative activity against human C4-2B cells at 1 uM after 150 hrs; format: functional, cell-based; how it was run: as §2
# LNCaP C4-2 [8] = assay: Antiproliferative activity against human C4-2 cells at 1 uM after 150 hrs; format: functional, cell-based; how it was run: as §2
# PNT2 [9] = assay: Inhibition of complex 1 in human PNT2 cells assessed as reduction in oxygen rate at 1 uM incubated for 1 hr followed by rotenone and antimycin addition; format: cell-based
# How it was run: (§3)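 Cells seeded at 20,000/well on poly-L-lysine-coated Seahorse XF96 plates for 16 h, then moved into carbonate-free RPMI assay buffer (4.5 g/L glucose, pyruvate, GlutaMAX, pH 7.4). […] Rotenone-insensitive rate subtracted and traces normalized to 100% pre-addition. n = 6 treated, 16 controls; mean ± S.E.M.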
# LNCaP C4-2B [10] = assay: Inhibition of complex 1 in human C4-2B cells assessed as reduction in oxygen rate at 1 uM incubated for 1 hr followed by rotenone and antimycin addition; format: cell-based; how it was run: as §3
# LNCaP C4-2 [11] = assay: Inhibition of complex 1 in human C4-2 cells assessed as reduction in oxygen rate at 1 uM incubated for 1 hr followed by rotenone and antimycin addition; format: cell-based; how it was run: as §3
# LNCaP C4-2B [12] = assay: Cytotoxicity against human C4-2B cells assessed as reduction in cell count at 1 uM after 48 hrs by acridine orange/DAPI staining based assay; format: functional; how it was run: as §1
# MEF = assay: Cytotoxicity against PTEN-deficient MEF at 0.5 uM after 24 hrs by MTT assay relative to control; format: cell-based; details: mouse
# PNT2 [13] = assay: Cytotoxicity against human PNT2 cells assessed as reduction in cell count at 1 uM after 48 hrs by acridine orange/DAPI staining based assay; details: pnt2, 48 h; how it was run: as §1
# LNCaP = assay: Cytotoxicity against human LNCAP cells; format: functional; details: read-out: ED50 (the source's name)
structure (smiles),measurement,setting,value
COc1cc2c(cc1OC)[C@@H]1[C@H](O)c3ccc4c(c3O[C@@H]1CO2)C=CC(C)(C)O4,IC50,[1],0.0146 µM
COc1cc2c(cc1OC)[C@]1(O)C(=O)c3ccc4c(c3O[C@@H]1CO2)C[C@H](C(C)(O)CO)O4 (stereo not given in full),IC50,[1],> 10 µM
C=C(C)CCc1c(O)ccc2c1O[C@@H]1COc3cc(OC)c(OC)cc3[C@@H]1C2=O,IC50,[1],0.572 µM
COc1cc2c(cc1OC)[C@]1(O)[C@H](O)c3ccc4c(c3O[C@@H]1CO2)C[C@H](C(C)(C)O)O4,IC50,[1],> 10 µM
COc1cc2c(cc1OC)[C@]1(O)[C@H](O)c3ccc4c(c3O[C@@H]1CO2)C=CC(C)(C)O4,IC50,[1],0.135 µM
C=C(C)[C@H]1Cc2c(ccc3c2O[C@@H]2COc4cc(OC)c(OC)cc4[C@]2(O)[C@@H]3O)O1,IC50,[1],0.125 µM
COc1cc2c(cc1OC)[C@@H]1C(=O)c3ccc4c(c3O[C@@H]1CO2)C[C@H](C(C)(O)CO)O4 (stereo not given in full),Activity,LNCaP C4-2 [2],Active
same,Activity,PNT2 [3],Non-Toxic
same,Activity,LNCaP C4-2B [4],inactive
same,Activity,PNT2 [5],Non-Toxic
same,Activity,LNCaP C4-2 [6],inactive
same,Activity,LNCaP C4-2B [7],Active
same,Activity,LNCaP C4-2 [8],Active
same,inhibition,PNT2 [9],Active
same,inhibition,LNCaP C4-2B [10],Active
same,inhibition,LNCaP C4-2 [11],Active
same,IC50,[1],1.8 µM
C=C(CO)[C@H]1Cc2c(ccc3c2O[C@@H]2COc4cc(OC)c(OC)cc4[C@@H]2[C@@H]3O)O1,IC50,[1],0.458 µM
C=C(CO)[C@H]1Cc2c(ccc3c2O[C@@H]2COc4cc(OC)c(OC)cc4[C@]2(O)[C@@H]3O)O1,IC50,[1],> 10 µM
C=C(C)[C@H]1Cc2c(ccc3c2O[C@@H]2COc4cc(OC)c(OC)cc4[C@@H]2[C@@H]3O)O1,IC50,[1],0.0114 µM
COc1cc2c(cc1OC)[C@]1(O)[C@H](O)c3ccc4c(c3O[C@@H]1CO2)C[C@H](C(C)(O)CO)O4 (stereo not given in full),IC50,[1],> 10 µM
COc1cc2c(cc1OC)[C@@H]1[C@H](O)c3ccc4c(c3O[C@@H]1CO2)C[C@H](C(C)(C)O)O4,IC50,[1],0.75 µM
C=C(C)C(=O)Cc1c(O)ccc2c1O[C@@H]1COc3cc(OC)c(OC)cc3[C@]1(O)C2=O,IC50,[1],> 10 µM
C=C(C)C(=O)Cc1c(O)ccc2c1O[C@@H]1COc3cc(OC)c(OC)cc3[C@@H]1C2=O,IC50,[1],2.57 µM
COc1cc2c(cc1OC)[C@]1(O)C(=O)c3ccc4c(c3O[C@@H]1CO2)C[C@H](C(C)(C)O)O4,IC50,[1],> 10 µM
COc1cc2c(cc1OC)[C@@H]1C(=O)c3ccc4c(c3O[C@@H]1CO2)C(O)C(O)C(C)(C)O4 (mixture of isomers),IC50,[1],5.31 µM
COc1cc2c(cc1OC)[C@@H]1C(=O)c3ccc4c(c3O[C@@H]1CO2)CCC(C)(CO)O4 (mixture of isomers),IC50,[1],0.195 µM
COc1cc2c(cc1OC)[C@@H]1C(=O)c3ccc4c(c3O[C@@H]1CO2)C[C@H](C(C)CO)O4 (mixture of isomers),Activity,LNCaP C4-2B [12],Active
same,Activity,LNCaP C4-2 [2],Active
same,Activity,PNT2 [3],Non-Toxic
same,Activity,LNCaP C4-2B [4],inactive
same,Activity,PNT2 [5],Non-Toxic
same,Activity,LNCaP C4-2 [6],inactive
same,Activity,LNCaP C4-2B [7],Active
same,Activity,LNCaP C4-2 [8],Active
same,inhibition,PNT2 [9],Active
same,inhibition,LNCaP C4-2B [10],Active
same,inhibition,LNCaP C4-2 [11],Active
same,IC50,[1],0.228 µM
COc1cc2c(cc1OC)[C@]1(O)C(=O)c3ccc4c(c3O[C@@H]1CO2)C[C@H](C(C)CO)O4 (mixture of isomers),IC50,[1],3.58 µM
COc1cc2c(cc1OC)[C@@H]1[C@H](O)c3ccc4c(c3O[C@@H]1CO2)C[C@H](C(C)CO)O4 (mixture of isomers),IC50,[1],0.46 µM
COc1cc2c(cc1OC)[C@]1(O)[C@H](O)c3ccc4c(c3O[C@@H]1CO2)C[C@H](C(C)CO)O4 (mixture of isomers),IC50,[1],2.93 µM
COc1cc2c(cc1OC)[C@@H]1[C@H](O)c3ccc4c(c3O[C@@H]1CO2)C[C@H](C(C)(O)CO)O4 (mixture of isomers),IC50,[1],4.57 µM
COc1cc2c(cc1OC)[C@@H]1C(=O)c3ccc4c(c3O[C@@H]1CO2)CC(O)C(C)(C)O4 (mixture of isomers),IC50,[1],0.85 µM
C=C(CO)[C@H]1Cc2c(ccc3c2O[C@@H]2COc4cc(OC)c(OC)cc4[C@]2(O)C3=O)O1 [DABINOL],IC50,[1],3.81 µM
COc1cc2c(cc1OC)[C@@H]1C(=O)c3ccc4c(c3O[C@@H]1CO2)C[C@H](C(C)(C)O)O4 [DALPANOL],Activity,LNCaP C4-2 [2],Active
same,Activity,PNT2 [3],Non-Toxic
same,Activity,LNCaP C4-2B [4],inactive
same,Activity,PNT2 [5],Non-Toxic
same,Activity,LNCaP C4-2 [6],inactive
same,Activity,LNCaP C4-2B [7],Active
same,Activity,LNCaP C4-2 [8],Active
same,inhibition,PNT2 [9],Active
same,inhibition,LNCaP C4-2B [10],Active
same,inhibition,LNCaP C4-2 [11],Active
same,IC50,[1],0.652 µM
COc1cc2c(cc1OC)[C@@H]1C(=O)c3ccc4c(c3O[C@@H]1CO2)C=CC(C)(C)O4 [DEGUELIN],IC50,[1],0.0106 µM
same,Activity,MEF,70%
C=C(C)[C@H]1Cc2c(ccc3c2O[C@@H]2COc4cc(OC)c(OC)cc4[C@]2(O)C3=O)O1 [ROTENOLONE],IC50,[1],0.13 µM
C=C(C)[C@H]1Cc2c(ccc3c2O[C@@H]2COc4cc(OC)c(OC)cc4[C@@H]2C3=O)O1 [ROTENONE],Activity,PNT2 [13],Toxic
same,Activity,LNCaP C4-2B [12],Active
same,Activity,LNCaP C4-2 [2],Active
same,Activity,PNT2 [3],Non-Toxic
same,Activity,LNCaP C4-2B [4],inactive
same,Activity,PNT2 [5],Non-Toxic
same,Activity,LNCaP C4-2 [6],inactive
same,Activity,LNCaP C4-2B [7],Active
same,Activity,LNCaP C4-2 [8],Active
COc1cc2c(cc1OC)[C@@H]1C(=O)c3ccc(O)c(CC=C(C)C)c3O[C@@H]1CO2 [ROTENONIC ACID],IC50,[1],1.09 µM
COc1cc2c(cc1OC)[C@]1(O)C(=O)c3ccc4c(c3O[C@@H]1CO2)C=CC(C)(C)O4 [TEPHROSIN],EC50,LNCaP,0.3 to 0.7 µM
